Results as given in ChEMBL document CHEMBL1134527, “Discovery of novel mesangial cell proliferation inhibitors using a three-dimensional database searching method” (2001).

Tests used:
Type in all cases: functional
[1] = Compound was tested for the in vitro MC proliferation Inhibitory activity at a dose of 0.1 uM against normal human mesangial cells
In short: (§1)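 Normal human glomerular mesangial cells grown in MCDB131 with 5% FBS, amphotericin B and gentamycin. Plated at 2 × 10⁴ cells/well for 3 days, then serum-free 4 days. Exposed to compound in DMEM + 2% FBS for 18 h with 1 μCi/mL [³H]thymidine. TCA-insoluble counts read; four wells per concentration. Inhibition % = (control − sample)/(control − DMEM blank).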

[2] = tested on: RPTEC; test: Compound was evaluated for the renal proximal tubular epithelial cell (RPTEC) proliferation assay using RPTEC's at a dose of 10 uM; conditions: Homo sapiens
In short: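 Human renal proximal tubular epithelial cells, run by the same [³H]thymidine method as the mesangial assay. Compound added in DMEM + 2% FBS for 18 h after serum-free pre-incubation. DNA synthesis taken as TCA-insoluble counts, four wells per concentration. Inhibition % = (control − sample)/(control − blank), where blank is DMEM alone.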

[3] = Compound was tested for the in vitro MC proliferation Inhibitory activity at a dose of 10 uM against normal human mesangial cells
In short: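 Normal human glomerular mesangial cells kept in MCDB131 with amphotericin B, gentamycin and 5% FBS. Seeded 2 × 10⁴ cells/well, grown 3 days, serum-starved 4 days. Then given compound in DMEM + 2% FBS for 18 h with 1 μCi/mL [³H]thymidine. TCA-insoluble counts read by scintillation, four wells per concentration. Inhibition % = (control − sample)/(control − blank), where blank is DMEM alone.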

[4] = tested on: RPTEC; test: Compound was evaluated for the renal proximal tubular epithelial cell (RPTEC) proliferation assay using RPTEC''s at a dose of 0.1 uM; conditions: Homo sapiens
In short: (§2)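 Human renal proximal tubular epithelial cells handled as in the mesangial assay: plated 2 × 10⁴ cells/well for 3 days, serum-starved 4 days. Then 18 h in DMEM + 2% FBS with compound and 1 μCi/mL [³H]thymidine. TCA-precipitable counts measured; four wells per concentration. % inhibition = (control − sample)/(control − blank).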

[5] = tested on: RPTEC; test: Compound was evaluated for the renal proximal tubular epithelial cell ( RPTEC) proliferation assay using RPTEC''s at a dose of 1 uM; conditions: Homo sapiens; in short: as §2
[6] = Compound was tested for the in vitro MC proliferation Inhibitory activity at a dose of 1 uM against normal human mesangial cells; in short: as §1

SMILES	inhibition at 0.1 µM [1]	inhibition at 10 µM [2]	inhibition at 10 µM [3]	inhibition at 0.1 µM [4]	inhibition at 1 µM [5]	inhibition at 1 µM [6]
CCOC(=O)c1cc(NC(=O)NC(=O)c2c(Cl)cccc2Cl)ccc1Oc1cncc(Cl)c1	90%	96%	112%	-1%	32%	105%
CCOP(=O)(Cc1ccc(C(=O)Nc2nc3c(OC)cc(OC)cc3s2)cc1)OCC	59%	103%	108%	33%	39%	59%
Cc1c(Cc2c(Cl)cccc2Cl)c(=O)oc2cc(OCC(=O)OCC(=O)c3ccc(Cl)cc3)ccc12	72%	21%	80%	16%	6%	74%
Cc1c(Cc2c(Cl)cccc2Cl)c(=O)oc2cc(OCC(=O)OCC(=O)c3ccccc3)ccc12	49%	31%	66%	35%	24%	60%
CCOP(=O)(Cc1ccc(C(=O)Nc2ccc(Br)cc2C#N)cc1)OCC [IBROLIPIM]		77%	56%			
CO/C(O)=C(/C=N/c1ccc(Oc2ccccc2OC(C)C)nc1)NC(=O)c1ccccc1	68%	8%	82%	2%	12%	73%
CCOP(=O)(Cc1ccc(C(=O)Nc2ccccn2)cc1)OCC	62%	60%	68%	23%	32%	65%
CCOP(=O)(Cc1ccc(C(=O)Nc2cc(-c3ccc(Cl)cc3)no2)cc1)OCC	69%	99%	94%	30%	88%	91%
CCOP(=O)(Cc1ccc(C(=O)Nc2nc(-c3ccccc3)ns2)cc1)OCC	62%	96%	108%	33%	61%	85%
